# In ChEMBL document CHEMBL1155498, “Glycine amides as PPARalpha agonists” (Bioorg Med Chem Lett, 2010):
# Tests used:
# [1] = Aqueous solubility of the compound; type: physicochemical
# [2] = Oral bioavailability in NMRI mouse at 10 mg/kg; type: ADME, organism-based; conditions: in vivo
# Summary of the method: (§1)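 Male NMRI mice (n = 3) dosed orally at 10 mg/kg as a suspension in 20% PEG 400 (5 ml/kg). Plasma sampled at 7 time points up to 6 h. Concentrations dose-normalised to 1 mg/kg. Bioavailability taken against an iv arm (3 mg/kg, 20% PEG400, n = 3).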
# [3] = Half life in NMRI mouse at 3 mg/kg, iv; type: ADME, organism-based; set-up: dose 3 mg/kg, route intravenous; conditions: in vivo
# Summary of the method: (§2)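 Male NMRI mice (n = 3) given 3 mg/kg iv in 20% PEG400. Plasma concentration–time profile followed over about 6 h. Concentrations dose-normalised to 1 mg/kg.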
# [4] = Clearance in NMRI mouse at 3 mg/kg, iv; type: ADME, organism-based; set-up: dose 3 mg/kg, route intravenous; conditions: in vivo; summary of the method: as §2
# Mus musculus [5] = assay: Increase in total cholesterol level in human ApoA1 transgenic mouse at 2 mg/kg, po for 7 days (RVb = 29 %); type: functional
# Summary of the method: (§3)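 Male transgenic hAPO-A1 C57BL/6 mice, n = 10 per dose. Dosed orally once daily for 7 d at 0.6, 2 or 6 mg/kg in Solutol HS15 + ethanol + 0.9% brine (1+1+8), 10 ml/kg. Serum triglycerides and total cholesterol measured photometrically against vehicle control. Total cholesterol serves as a surrogate for HDL.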
# [6] = AUC in NMRI mouse at 10 mg/kg, po; type: ADME, organism-based; set-up: dose 10 mg/kg, route oral; conditions: plasma; summary of the method: as §1
# Mus musculus [7] = assay: Reduction in triglyceride level in human ApoA1 transgenic mouse at 2 mg/kg, po for 7 days relative to control; type: functional; set-up: scale not given: the % may be the effect or the level left; summary of the method: as §3
# [8] = biological target: T1, Peroxisome proliferator-activated receptor alpha (Mus musculus, UniProt P23204); assay: Agonist activity at Gal4-fused mouse PPARalpha; type: functional
# T1 sequence (P23204 whole entry): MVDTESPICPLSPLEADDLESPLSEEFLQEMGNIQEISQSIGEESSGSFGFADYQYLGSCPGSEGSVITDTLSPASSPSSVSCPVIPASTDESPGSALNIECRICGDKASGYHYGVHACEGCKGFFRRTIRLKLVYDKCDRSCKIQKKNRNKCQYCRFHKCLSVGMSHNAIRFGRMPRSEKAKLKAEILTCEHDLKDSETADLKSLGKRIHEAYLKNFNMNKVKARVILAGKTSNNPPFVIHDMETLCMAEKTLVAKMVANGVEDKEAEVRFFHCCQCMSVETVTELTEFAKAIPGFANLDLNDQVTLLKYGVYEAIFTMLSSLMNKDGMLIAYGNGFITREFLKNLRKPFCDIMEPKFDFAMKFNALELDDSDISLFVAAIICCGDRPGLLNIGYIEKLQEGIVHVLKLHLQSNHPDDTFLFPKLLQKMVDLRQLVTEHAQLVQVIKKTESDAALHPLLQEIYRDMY
# Albumin = Albumin (Homo sapiens, UniProt P02768); assay: Binding affinity to human serum albumin; type: ADME; conditions: isolated protein
# Sequence of Albumin (P02768 whole entry): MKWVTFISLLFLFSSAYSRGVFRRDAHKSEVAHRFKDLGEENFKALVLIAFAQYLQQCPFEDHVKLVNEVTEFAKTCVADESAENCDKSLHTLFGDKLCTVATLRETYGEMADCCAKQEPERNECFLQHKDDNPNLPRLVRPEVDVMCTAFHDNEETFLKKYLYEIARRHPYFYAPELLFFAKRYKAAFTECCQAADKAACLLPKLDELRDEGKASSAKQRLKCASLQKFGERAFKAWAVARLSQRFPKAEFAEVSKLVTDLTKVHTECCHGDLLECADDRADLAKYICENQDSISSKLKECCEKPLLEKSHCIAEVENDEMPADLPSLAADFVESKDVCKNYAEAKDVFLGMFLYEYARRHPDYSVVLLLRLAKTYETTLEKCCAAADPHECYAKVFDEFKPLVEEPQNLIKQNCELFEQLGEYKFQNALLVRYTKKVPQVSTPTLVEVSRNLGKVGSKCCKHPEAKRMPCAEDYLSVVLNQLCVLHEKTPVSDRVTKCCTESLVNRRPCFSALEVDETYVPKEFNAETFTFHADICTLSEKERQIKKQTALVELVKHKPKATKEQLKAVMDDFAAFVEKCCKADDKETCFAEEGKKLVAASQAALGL
# [9] = Tmax in NMRI mouse at 10 mg/kg, po; type: ADME, organism-based; set-up: dose 10 mg/kg, route oral; conditions: in vivo; summary of the method: as §1
# [10] = biological target: T2, Peroxisome proliferator-activated receptor gamma (Homo sapiens, UniProt P37231); assay: Agonist activity at Gal4-fused human PPARgamma
# T2 sequence (P37231 whole entry): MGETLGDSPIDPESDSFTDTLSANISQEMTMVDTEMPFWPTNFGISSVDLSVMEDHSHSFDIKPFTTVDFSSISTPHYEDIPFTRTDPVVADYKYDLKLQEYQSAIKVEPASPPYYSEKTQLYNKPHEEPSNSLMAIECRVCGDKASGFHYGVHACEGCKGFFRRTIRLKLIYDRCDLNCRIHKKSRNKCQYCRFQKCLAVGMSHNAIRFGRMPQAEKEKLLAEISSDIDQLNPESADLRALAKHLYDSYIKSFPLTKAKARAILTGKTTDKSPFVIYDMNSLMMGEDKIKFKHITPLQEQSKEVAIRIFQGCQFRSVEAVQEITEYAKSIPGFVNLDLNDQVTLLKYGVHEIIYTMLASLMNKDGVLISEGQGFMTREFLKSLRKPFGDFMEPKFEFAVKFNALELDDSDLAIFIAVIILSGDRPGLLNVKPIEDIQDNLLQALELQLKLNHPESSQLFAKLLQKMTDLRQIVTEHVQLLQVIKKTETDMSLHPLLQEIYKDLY
# [11] = biological target: T3, Peroxisome proliferator-activated receptor delta (Homo sapiens, UniProt Q03181); assay: Agonist activity at Gal4-fused human PPARdelta; type: functional
# T3 sequence (Q03181 whole entry): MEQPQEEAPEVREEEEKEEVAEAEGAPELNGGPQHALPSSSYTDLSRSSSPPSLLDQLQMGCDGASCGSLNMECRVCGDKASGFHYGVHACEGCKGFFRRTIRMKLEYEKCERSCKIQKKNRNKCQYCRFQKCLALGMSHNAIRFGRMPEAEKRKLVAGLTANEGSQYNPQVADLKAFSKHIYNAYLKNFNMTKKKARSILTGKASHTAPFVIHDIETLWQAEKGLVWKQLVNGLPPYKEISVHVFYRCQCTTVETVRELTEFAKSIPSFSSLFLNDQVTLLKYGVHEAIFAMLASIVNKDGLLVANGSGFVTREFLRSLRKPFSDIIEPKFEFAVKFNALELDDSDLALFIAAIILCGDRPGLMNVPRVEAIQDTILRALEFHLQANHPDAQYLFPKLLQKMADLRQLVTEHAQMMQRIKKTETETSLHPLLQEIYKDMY
# Mus musculus [12] = assay: Increase in total cholesterol level in human ApoA1 transgenic mouse at 0.6 mg/kg, po for 7 days (RVb = 29 %); type: functional; summary of the method: as §3
# [13] = biological target: T4, Peroxisome proliferator-activated receptor delta (Mus musculus, UniProt P35396); assay: Agonist activity at Gal4-fused mouse PPARdelta; type: functional
# T4 sequence (P35396 whole entry): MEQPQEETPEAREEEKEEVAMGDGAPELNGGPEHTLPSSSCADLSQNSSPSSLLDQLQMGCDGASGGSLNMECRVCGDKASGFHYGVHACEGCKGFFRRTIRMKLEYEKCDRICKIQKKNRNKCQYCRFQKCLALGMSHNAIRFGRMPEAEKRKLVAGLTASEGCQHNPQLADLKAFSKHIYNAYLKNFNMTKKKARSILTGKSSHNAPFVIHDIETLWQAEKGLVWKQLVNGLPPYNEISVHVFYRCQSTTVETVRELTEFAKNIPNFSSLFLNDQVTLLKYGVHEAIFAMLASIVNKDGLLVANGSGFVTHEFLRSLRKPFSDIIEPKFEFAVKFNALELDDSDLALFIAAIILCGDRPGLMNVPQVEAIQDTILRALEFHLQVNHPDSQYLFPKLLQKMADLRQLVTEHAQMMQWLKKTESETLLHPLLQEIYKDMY
# Mus musculus [14] = assay: Reduction in triglyceride level in human ApoA1 transgenic mouse at 0.6 mg/kg, po for 7 days relative to control; type: functional; set-up: scale not given: the % may be the effect or the level left; summary of the method: as §3
# [15] = biological target: T5, Peroxisome proliferator-activated receptor alpha (Homo sapiens, UniProt Q07869); assay: Agonist activity at Gal4-fused human PPARalpha; type: functional
# T5 sequence (Q07869 whole entry): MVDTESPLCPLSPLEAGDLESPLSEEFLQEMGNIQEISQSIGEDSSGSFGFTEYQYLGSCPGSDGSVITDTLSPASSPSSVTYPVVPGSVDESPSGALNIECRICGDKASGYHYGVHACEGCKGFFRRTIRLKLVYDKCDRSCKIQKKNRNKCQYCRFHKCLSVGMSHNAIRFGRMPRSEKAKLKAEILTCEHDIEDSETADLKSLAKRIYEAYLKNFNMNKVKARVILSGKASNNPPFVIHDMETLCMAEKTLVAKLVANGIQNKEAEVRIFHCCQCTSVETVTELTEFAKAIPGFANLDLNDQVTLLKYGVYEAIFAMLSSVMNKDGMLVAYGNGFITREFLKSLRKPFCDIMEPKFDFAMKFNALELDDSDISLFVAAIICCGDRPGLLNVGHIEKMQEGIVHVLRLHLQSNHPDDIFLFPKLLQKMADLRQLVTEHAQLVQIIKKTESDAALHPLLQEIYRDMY
# [16] = biological target: T6, Peroxisome proliferator-activated receptor gamma (Mus musculus, UniProt P37238); assay: Agonist activity at Gal4-fused mouse PPARgamma; type: functional
# T6 sequence (P37238 whole entry): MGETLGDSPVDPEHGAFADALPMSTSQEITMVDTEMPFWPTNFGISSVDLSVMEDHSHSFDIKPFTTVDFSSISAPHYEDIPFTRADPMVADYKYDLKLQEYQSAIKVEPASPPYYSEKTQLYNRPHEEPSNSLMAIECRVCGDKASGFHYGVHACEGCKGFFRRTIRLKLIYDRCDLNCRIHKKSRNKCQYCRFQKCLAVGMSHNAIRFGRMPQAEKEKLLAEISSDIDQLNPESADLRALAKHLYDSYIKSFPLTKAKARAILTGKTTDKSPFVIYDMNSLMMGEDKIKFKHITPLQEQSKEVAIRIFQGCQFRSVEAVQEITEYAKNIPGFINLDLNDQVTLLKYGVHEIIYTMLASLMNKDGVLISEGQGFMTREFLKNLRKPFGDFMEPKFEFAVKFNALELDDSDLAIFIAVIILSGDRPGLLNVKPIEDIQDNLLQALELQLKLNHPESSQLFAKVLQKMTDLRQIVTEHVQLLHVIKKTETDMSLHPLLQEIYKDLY
# Mus musculus [17] = assay: Increase in total cholesterol level in human ApoA1 transgenic mouse at 6 mg/kg, po for 7 days (RVb = 29 %); type: functional; summary of the method: as §3
smiles,measurement,setting,value
Cc1ccc(NC(=O)CN(Cc2ccc(OC(C)(C)C(=O)O)cc2)Cc2ccco2)c(C)c1,solubility,[1],500 µg/mL
same,bioavailability,[2],20%
same,half-life,[3],2 h
same,clearance,[4],89.2 mL/min/kg
same,Activity,Mus musculus [5],74%
same,AUC,[6],370 ng·h/mL
same,Activity,Mus musculus [7],-20%
same,EC50,[8],20 nM
same,Activity,Albumin,10 µM
same,Tmax,[9],0.5 h
same,EC50,[10],800 nM
same,EC50,[11],6000 nM
same,Activity,Mus musculus [12],58%
same,EC50,[13],2000 nM
same,Activity,Mus musculus [14],-3%
same,EC50,[15],20 nM
same,EC50,[16],300 nM
same,Activity,Mus musculus [17],91%
CC(C)(Oc1ccc(CN(CC(=O)Nc2ccccn2)Cc2ccco2)cc1)C(=O)O,EC50,[15],> 25000 nM
CCCN(CC(=O)Nc1ccc(C)cc1C)Cc1ccc(OC(C)(C)C(=O)O)cc1,EC50,[15],1000 nM
COc1ccc(CN(CC(=O)Nc2ccc(C)cc2C)Cc2ccc(OC(C)(C)C(=O)O)cc2)cc1,EC50,[15],900 nM
CC(C)(Oc1ccc(CN(CC(=O)NCc2ccccc2)Cc2ccco2)cc1)C(=O)O,EC50,[15],13000 nM
CCCCCCCN(CC(=O)Nc1ccc(C)cc1C)Cc1ccc(OC(C)(C)C(=O)O)cc1,EC50,[15],> 25000 nM
CC(C)(Oc1ccc(CN(CC(=O)Nc2ccc(F)cc2F)Cc2ccco2)cc1)C(=O)O,EC50,[15],1500 nM
COc1cccc(NC(=O)CN(Cc2ccc(OC(C)(C)C(=O)O)cc2)Cc2ccco2)c1,EC50,[15],3000 nM
Cc1ccc(C)c(NC(=O)CN(Cc2ccc(OC(C)(C)C(=O)O)cc2)Cc2ccco2)c1,EC50,[15],600 nM
Cc1ccc(NC(=O)CN(Cc2ccccc2)Cc2ccc(OC(C)(C)C(=O)O)cc2)c(C)c1,EC50,[15],1000 nM
CC(C)(Oc1ccc(CN(CC(=O)NCc2ccccc2Cl)Cc2ccco2)cc1)C(=O)O,EC50,[15],7000 nM
CCCCN(CC(=O)Nc1ccc(C)cc1C)Cc1ccc(OC(C)(C)C(=O)O)cc1,EC50,[15],10000 nM
Cc1ccccc1NC(=O)CN(Cc1ccc(OC(C)(C)C(=O)O)cc1)Cc1ccco1,EC50,[15],2000 nM
Cc1ccc(NC(=O)CN(Cc2ccc(OC(C)(C)C(=O)O)cc2)Cc2cccs2)c(C)c1,EC50,[15],700 nM
COc1ccc(OC)c(NC(=O)CN(Cc2ccc(OC(C)(C)C(=O)O)cc2)Cc2ccco2)c1,EC50,[15],300 nM
CCCCCCCN(CCc1ccc(SC(C)(C)C(=O)O)cc1)C(=O)Nc1ccc(F)cc1F [GSK-9578],solubility,[1],100 µg/mL
same,EC50,[8],10 nM
same,Activity,Albumin,1.3 µM
same,EC50,[11],2000 nM
same,EC50,[13],2000 nM
same,EC50,[16],2500 nM
